Data from ChEMBL document CHEMBL3351569, “Synthesis and antiproliferative activity of some new thieno[2,3-d]pyrimidin-4(3H)-ones containing 1,2,4-triazole and 1,3,4-thiadiazole moiety” (Eur J Med Chem, 2014).

Assays:
[1] = Antiproliferative activity against human LEP-3 cells by CellTiter-96 non-radioactive assay; assay type: cell-based
How it was run: (§1)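 Compounds were dissolved in DMSO at 4 mg/ml (stock) and diluted 1:10, 1:100, 1:1000 and 1:10 000. Cells were incubated 24 h with compound, with untreated cells in unmodified medium as the control. MTS reagent was then added for 2 h at 37°C under 5% CO2/95% air, and absorbance was read at 490 nm. Viability is expressed as % of untreated control (100%) at each concentration, and IC50/EC50 were calculated from it.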

MDA-MB-231 [2] = assay: Antiproliferative activity against human MDA-MB-231 cells by CellTiter-96 non-radioactive assay; assay type: functional, cell-based; how it was run: as §1
HeLa [3] = assay: Cytotoxicity against human HeLa cells assessed as reduction in cell viability after 24 hrs by MTS assay; assay type: functional, cell-based; how it was run: as §1
HT-29 [4] = assay: Antiproliferative activity against human HT-29 cells by CellTiter-96 non-radioactive assay; assay type: functional, cell-based; how it was run: as §1
HepG2 [5] = assay: Cytotoxicity against human HepG2 cells assessed as reduction in cell viability after 24 hrs by MTS assay; assay type: functional, cell-based; settings: HepG2, 24 h; how it was run: as §1
HeLa [6] = assay: Antiproliferative activity against human HeLa cells by CellTiter-96 non-radioactive assay; assay type: functional, cell-based; how it was run: as §1
HT-29 [7] = assay: Cytotoxicity against human HT-29 cells assessed as reduction in cell viability after 24 hrs by MTS assay; assay type: functional, cell-based; settings: HT-29, 24 h; how it was run: as §1
[8] = Cytotoxicity against human LEP-3 cells assessed as reduction in cell viability after 24 hrs by MTS assay; assay type: cell-based; settings: LEP-3, 24 h; how it was run: as §1
MDA-MB-231 [9] = assay: Cytotoxicity against human MDA-MB-231 cells assessed as reduction in cell viability after 24 hrs by MTS assay; assay type: functional, cell-based; settings: MDA-MB-231, 24 h; how it was run: as §1
HepG2 [10] = assay: Antiproliferative activity against human HepG2 cells by CellTiter-96 non-radioactive assay; assay type: functional, cell-based; how it was run: as §1

Structure (SMILES)	EC50 [1] [µM]	EC50 (MDA-MB-231 [2]) [µM]	IC50 (HeLa [3]) [µM]	EC50 (HT-29 [4]) [µM]	IC50 (HepG2 [5]) [µM]	EC50 (HeLa [6]) [µM]	IC50 (HT-29 [7]) [µM]	IC50 [8] [µM]	IC50 (MDA-MB-231 [9]) [µM]	EC50 (HepG2 [10]) [µM]
O=c1[nH]c(Cc2nnc(S)n2-c2ccccc2)nc2sc3c(c12)CCCC3	0.46	1.2	0.00095	1.8	1800	–	–	–	–	–
Cc1c(C(=O)O)sc2nc(Cc3nnc(S)n3-c3ccccc3)[nH]c(=O)c12	1.21	0.3	–	0.86	0.29	0.12	–	–	–	–
CCNc1nnc(Cc2nc3sc4c(c3c(=O)[nH]2)CCCC4)s1	–	–	3.8	–	0.21	–	0.097	0.44	1.26	–
CCNc1nnc(Cc2nc3sc(C(=O)OCC)c(C)c3c(=O)[nH]2)s1	0.31	–	3.31	0.42	–	–	–	–	0.0012	1.26
O=c1[nH]c(Cc2nnc(Nc3ccccc3)s2)nc2sc3c(c12)CCCC3	–	–	1.85	–	1.23	–	0.13	3.17	0.0374	–
CCOC(=O)c1sc2nc(Cc3nnc(Nc4ccccc4)s3)[nH]c(=O)c2c1C	0.26	0.0018	2.3	1.5	0.88	–	–	–	–	–
NNC(=O)Cc1nc2sc3c(c2c(=O)[nH]1)CCCC3	2.21	1.54	–	2.12	–	2.52	–	–	–	2.18
CCNC(=S)NNC(=O)Cc1nc2sc3c(c2c(=O)[nH]1)CCCC3	0.12	1.8	–	0.04	–	0.032	–	–	–	1.02
CCNC(=S)NNC(=O)Cc1nc2sc(C(=O)OCC)c(C)c2c(=O)[nH]1	0.025	–	1.7	0.089	–	–	–	–	0.0391	0.19
CCOC(=O)c1sc2nc(CC(=O)NNC(=S)Nc3ccccc3)[nH]c(=O)c2c1C	–	–	9.3	–	1.47	–	0.00156	1500	1.21	–
CCn1c(S)nnc1Cc1nc2sc3c(c2c(=O)[nH]1)CCCC3	1.14	0.13	1.69	2.43	–	–	–	–	–	2.08
CCn1c(S)nnc1Cc1nc2sc(C(=O)O)c(C)c2c(=O)[nH]1	1.4	1.16	–	0.91	–	2.34	–	–	–	1.4
